Screening results (PubChem BioAssay)
Xi reactivation = activators of X-chromosome reactivation in mouse fibroblasts; XiGFP mouse fibroblasts, % GFP-positive cells imaging, 3 d; cells co-treated with 5-aza-dC sensitizer; scaled so ellipticine positive control = 100%; actives 0.055% (n = 360,000); AID 743238; activation, % at 7.58 µM;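 active = mean normalized replicate activation at least 10% and every replicate at or above 10%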;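 also: 0% = median of on-plate neutral control wells and 100% = ellipticine 6 µM median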
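Assay system: SV40-immortalized XiGFP fibroblast cells, line 68-5-11; buffer or medium: DMEM plus 5-aza-dC sensitizer; compound: one concentration, pinned; timing: compounds 3 days, fix/stain 15 min at room temperature; benchmarks: positive control ellipticine, 6 µM final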
TWEAK Fn14 block = TWEAK-Fn14 signaling inhibition; TWEAK-stimulated Fn14 reporter cells, luciferase luminescence, 8 h; inhibition, % at 10 µM; actives 2% (n = 360,000); AID 1159606; in the data active = inhibition above about 50%
LGR2 inh = blocks bursicon-induced cAMP signaling via Drosophila LGR2; HEK293 LGR2, CRE-luciferase, bursicon-stimulated, 4 h; inhibition, % at 9.99 µM; actives 0.35% (n = 380,000); AID 720647;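 active = drop in luminescence signal, shown as inhibition above about 50% in the replicate tests, limit read from the data, passing the limit was not always enough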;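 also: agonist challenge used bursicon conditioned medium at about half maximal strength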
CaV13 FRET inh = Disruptors of the CACNA1D IQ motif to Ca2+-dependent inactivation inhibitor domain association, primary screening, Förster resonance energy transfer in intact living …. HEK cells, CFP/YFP FRET ICDI-IQ, plate reader, 10 min; percent FRET-ratio fall versus neutral wells. inhibition, % at 12.3 µM. actives 0.098% (n = 340,000). AID 743397;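 active = mean replicate inhibition of at least 30% and at least 1% of replicates passing that level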;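 also: 0% = median of the neutral control wells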
TROY signal inh = blocks TROY-dependent signaling in reporter cells; Q293 LMP1-TROYcd NF-kB luciferase reporter, 4 h; inhibition, % at 10 µM; actives 0.98% (n = 360,000);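 active = compounds whose plate-normalised and pattern-corrected inhibition of the luciferase reporter signal at the single screening dose is 50% or more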
Active calls of the source: *; ? = inconclusive; . = no result shown. Hits are enriched below; roughly 2% of the tested compounds scored in any of these assays.

SMILES	Xi reactivation	TWEAK Fn14 block	LGR2 inh	CaV13 FRET inh	TROY signal inh
O=C(O)c1ccc(-[n+]2c(-c3ccccc3)cc(-c3ccccc3)cc2-c2ccccc2)cc1	0	6	-5	-6	-6
COCCOC(=O)c1c(N)n(Cc2ccc(OC)cc2)c2nc3ccccc3nc12	.	39	.	.	61*
CC(C)(O)/C=C/C(=O)C(C)(O)C1C(O)CC2(C)C3CC=C4C(C=C(O)C(=O)C4(C)C)C3(C)C(=O)CC12C (stereo not drawn)	0	90*	88*	-6	70*
O=[N+]([O-])c1ccc(N(CCO)CCO)c2c1no[n+]2[O-]	1	20	?	-6	9
COCCCn1c(-c2ccc(OC)cc2)cc(C(=O)NC2CCCCCCC2)c1C	0	64*	22	-5	9
CCOC(=O)[C@]12Cc3ccc(C)cc3[C@H]1N(C1CCCCC1)C(=O)c1cc(OC)ccc12	0	101*	55*	-6	48
Oc1ccc(O)c2c1C1(Cl)C(Cl)=C(Cl)C2(Cl)C1(Cl)Cl	0	43	23	-4	52*
Cc1ccc(C[n+]2c(-c3ccc(C)cc3)cc(-c3ccc(C)cc3)cc2-c2ccc(C)cc2)cc1	.	92*	.	.	42
COc1ccc(-c2cc(-c3ccccc3)[n+](C)c(-c3ccccc3)c2)cc1	0	23	44	-1	43
Cc1nc2c(=O)n(C)c(=O)nc-2n(C)n1	.	102*	.	0	86*
N#Cc1ccc(-c2ccc([C@@H]3[C@H]4CN(C(=O)Cc5ccccc5)CCCCN4[C@H]3CO)cc2)cc1	0	.	-7	.	.
O=C(Cc1ccccc1)N1CCCCN2[C@H](CO)[C@@H](c3ccc(C#Cc4ccccc4)cc3)[C@H]2C1	0	.	-6	.	.
O=C(O)[C@@H]1[C@@H](CO)[C@@H]2Cn3c(ccc(C4=CCCC4)c3=O)[C@H]1N2C(=O)Cc1ccccn1	0	.	-16	.	.
CC(=O)N1C[C@@H]2N[C@H](C1)C2c1ccccc1 (stereo partly drawn)	1	.	.	.	.
CC1=CC2OC3CC4OC(=O)C=CC=CC(=O)OCCC(C)C(O)C(=O)OCC2(CC1)C4(C)C31CO1 (stereo not drawn)	1	101*	.	-3	85*
COC(=O)[C@@H]1[C@@H](CO)[C@@H]2Cn3c(ccc(-c4ccccc4)c3=O)[C@H]1N2CC1CCOCC1	1	.	19	.	.
COC(=O)[C@H]1[C@H](CO)[C@H]2Cn3c(ccc(-c4ccc(F)cc4)c3=O)[C@@H]1N2Cc1ccccc1	0	.	-10	.	.
N#Cc1cn(C2OC(CO)C(O)C2O)c2ncnc(N)c12 (stereo not drawn)	0	72*	94*	-5	52*
O=C(Cc1ccccn1)N1CCCCN2[C@H](CO)[C@@H](c3ccc(C#Cc4ccccc4)cc3)[C@H]2C1	0	.	2	.	.
O=c1[nH]c2ccccc2n1C1CCN(C(c2cc3ccccc3o2)c2nnnn2-c2ccc3c(c2)OCCO3)CC1 (stereo not drawn)	0	78*	96*	-5	67*
COC(=O)[C@H]1[C@H](CO)[C@H]2Cn3c(ccc(/C=C/c4ccccc4)c3=O)[C@@H]1N2C(=O)C1CC1	1	.	-8	.	.
CC12CCC(O)CC1CCC1C2CCC2(C)C(C3=CC(=O)OC3)C(O)CC12O (stereo not drawn)	0	53*	77*	-2	37
CC(C)c1oc(=O)cc2c1[C@@H](O)[C@H]1OC(=O)[C@@]3(C)C[C@@H](O)[C@@H](O)[C@@]2(C)C13 (stereo partly drawn)	0	88*	78*	-5	38
C=C1C(=O)OC2C1CCC(C)C1(O)C=CC(=O)C21C (stereo not drawn)	.	66*	40	.	-17
CC(C)CCNC(=O)c1c(N)n(Cc2ccc3c(c2)OCO3)c2nc3ccccc3nc12	.	49	.	-4	60*
SMILES	Xi reactivation	TWEAK Fn14 block	LGR2 inh	CaV13 FRET inh	TROY signal inh
CN(C)Cc1ccccc1OC(=O)N(C)C	.	-2	.	-5	-7
O=c1[nH]c2ccccc2n1C1CCN(C(c2cccc3ccccc23)c2nnnn2-c2ccc3c(c2)OCCO3)CC1 (stereo not drawn)	0	46	8	-5	24
O=C(O)[C@@H]1[C@@H](CO)[C@@H]2Cn3c(ccc(-c4ccncc4)c3=O)[C@H]1N2C(=O)C1CC1	0	.	0	.	.
C[C@]12CC[C@H](O)C[C@H]1CC[C@@H]1[C@@H]2CC[C@]2(C)[C@@H](C3=CC(=O)OC3)CC[C@]12O	0	75*	84*	-5	49
CN1C[C@H](CNC(=O)OCc2ccccc2)C[C@@H]2c3cccc4c3c(cn4C)C[C@H]21	0	60*	.	-5	-1
Cc1ccc(-c2cc(-c3ccc(C)cc3)[n+](-c3ccc(C(=O)O)cc3)c(-c3ccc(C)cc3)c2)cc1	0	0	-18	-11	5
Cc1ccccc1-[n+]1c(-c2ccccc2)cc(-c2ccccc2)cc1-c1ccccc1	0	89*	31	-11	63*
O=C(Cc1ccccn1)N1CC2(C1)[C@H](c1ccccc1)[C@@H](CO)N2Cc1ccccn1	0	.	-20	.	.
CC=CC(C)=CC(C)C(=O)CC(O)CC1CC(=O)NC(=O)C1 (stereo not drawn)	0	3	17	-5	29
COC(=O)[C@H]1[C@H](CO)[C@H]2Cn3c(ccc(-c4ccccc4F)c3=O)[C@@H]1N2Cc1ccccc1	0	.	3	.	.
C[C@H](CO)N1C[C@H](C)[C@@H](CN(C)C(=O)Oc2ccccc2)OCc2ccccc2-c2c(n(C)c3ccccc23)C1=O	0	.	.	.	.
CS(=O)(=O)N1C[C@@H]2C(c3ccc(Br)cc3)[C@H](C1)N2CC1CC1 (stereo partly drawn)	0	.	.	.	.
O=C(/C=C/c1ccc2c(c1)OCO2)c1c(O)n(CCC2=CCCCC2)c(=O)[nH]c1=O	0	51*	.	-17	19
CCCN1[C@@H]2c3cccc(=O)n3C[C@H]1[C@H](CO)[C@H]2C(=O)N(C)C	1	.	11	.	.
